Here are results for 23 sequences from the EternaBench riboswitch data.

The test system of the series is MS2 coat protein. The experiment in a line: apparent Kd, MS2 coat protein; higher = weaker binding; RNA-MaP array; tryptophan 2.4 mM where present. In outline:
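Stalled E. coli RNA polymerase transcribed each design on Illumina sequencing-chip clusters. The clusters were titrated with SNAP-549-labelled MS2 coat protein, starting at 0.7 or 1.5 nM and doubling up to 3 µM, first without ligand and then with constant ligand, in 100 mM Tris-HCl pH 7.5, 80 mM KCl, 4 mM MgCl2, BSA, DTT, yeast tRNA and Tween-20. Green signal was normalised to red-channel RNA signal and to the control-cluster median Fmax. The apparent Kd is the median of filtered binding-curve fits made for each cluster.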

The mark [1] stands for this setting: designed as: ON switch for tryptophan, no ligand.
The mark [2] stands for this setting: ligand present: tryptophan, designed as: ON switch for tryptophan.
Where [3] appears, read: designed as: OFF switch for tryptophan, no ligand.
Setting [4] is: ligand present: tryptophan, designed as: OFF switch for tryptophan.

In general, apparent Kd refers to a dissociation constant that holds for the conditions of the assay. For “AAUUAAACAUCGGCCGCCACUUACUCAUGAGGUAACAACAUGAGGAUCACCCAUGUUUGAGGAUCAAGGACCGGGAUGUAAUAAU”, the “apparent Kd” value under setting [1] was found to be 31.3 nM and the “apparent Kd” value under setting [2] is 22.6 nM.

“UUACCGUAAGGUAUACCGGUCUACAAUAAUCGAGGACCGGUACGGCCGCCACUCGAUGUGUAAUCACAUGAGGAUCACCCAUGUA”: the “apparent Kd” value under setting [1] amounted to 23.3 nM and the “apparent Kd” value under setting [2] came to 18.5 nM.

In the case of “UUAUAAGUACCGGUCCUCAGAUCCUCAUGACGAGGACCGGUACGGCCGCCACUCGAAACAUGAGGAUCACCCAUGUAAUAACAUU”, the “apparent Kd” value by setting is: under setting [3], 20 nM; under setting [4], 20.1 nM.

“UAUAAUAACUCGGCCGCCACUGGCACAUGAGGAUCACCCAUGUCUAUAUAUAAUAUAUAGUUGCACAGGACCGGGAGAUAUAUAU”: the “apparent Kd” value is, setting by setting: under setting [3], 8.95 nM; under setting [4], 8.21 nM.

Consider “GGGUCAGGCGCGGCCGCCACUGCGGUGAUGUGACAUGAGGAUCACCCAUGUUGUCAUGUGGCACAUAGGACCGGGUGCCUGGCCC”, for which the “apparent Kd” value turned out to be 30.1 nM under setting [3] and 29.9 nM under setting [4].

“ACGCUGCAUAGGAAAACUAUGUAGCGAAAUCGAGGACCGGUACGGCCGCCACUCGUCCUCAACAUGAGGAUCACCCAUGUAAUAA”: the “apparent Kd” value under setting [3] turned out to be 19.9 nM and the “apparent Kd” value under setting [4] is 34.7 nM.

Regarding “AGGUGCGGCACGGCCGCCACUGCGGUGGUGUGACAUGAGGAUCACCCAUGUUGUCAUGCGGCCCUUAGGACCGGGUGGCGUGCCU”, the “apparent Kd” value reads like this: under setting [3], 39.7 nM; under setting [4], 46 nM.

In the case of “CCAUAAGUACCGGUCCUCAGAUCCUCAUGACGAGGACCGGUACGGCCGCCACUCGAAACAUGAGGAUCACCCAUGUAAUAAUACC”, the “apparent Kd” value runs as follows: under setting [3], 39.2 nM; under setting [4], 26.4 nM.

Consider “AAUAAUAGGUGAUCUUGUGUCGUACCGUAACGAGGACCGGUACGGCCGCCACUCGAACAUGAGGAUCACCCAUGUAUGUAUGAUA”, for which the “apparent Kd” value is, setting by setting: under setting [1], 171 nM; under setting [2], 128 nM.

“AUAACAUGAGGAUCACCCAUGUAUUGGUAACGAGGACCGGUACGGCCGCCACUCGUAUUUUGGUGGUAUUAUAUAUAUAUGAUUA”: the “apparent Kd” value runs as follows: under setting [1], 20.8 nM; under setting [2], 19.7 nM.

Consider “CACAGUGCGAAUUUGAAUUCGCACGAUCCUCGAGGACCGGUACGGCCGCCACUCGCGCGGGUCGUACAUGAGGAUCACCCAUGUC”, for which the “apparent Kd” value came out at 166 nM under setting [1] and 842 nM under setting [2].

On to “UAAUAAUUCCUCAUGUCACGAGUGGCAUAACGAGGACCGGUACGGCCGCCACUCGAACAUGAGGAUCACCCAUGUAGCCACUCGA”, for which the “apparent Kd” value under setting [1] is 143 nM and the “apparent Kd” value under setting [2] was 113 nM.

With “AUUGUGAAGUCGGCCGCCACUGGUUAGUUUAACCUCAUGUAACAUGAGGAUCACCCAUGUAAUGACAGGACCGGGACAAUAGUAA”, the “apparent Kd” value worked out at 187 nM under setting [3] and 151 nM under setting [4].

As for “GCCGGUACGUCGGCAAAGCCGAUGUGCCAGCGAGGACCGGUACGGCCGCCACUCGUACAUGAGGAUCACCCAUGUCCGGUCCGGC”, the “apparent Kd” value came to 44.7 nM under setting [1] and 49 nM under setting [2].

Turning to “AACAUCACAACGGCCGCCACUGCACAUGACAACAUGAGGAUCACCCAUGUGGAUCACCCAUGUCCCAGGACCGGGUUAUGAGGAU”, the “apparent Kd” value under setting [1] stood at 29.1 nM and the “apparent Kd” value under setting [2] worked out at 25.9 nM.

As to “GAGCUCGUGGACUGGCGUGCUCCGCUCCGUCGAGGACCGGUACGGCCGCCACUCGACAUGAGGAUCACCCAUGUGUGAGCUCGCU”, the “apparent Kd” value was determined as 75.3 nM under setting [3] and 54.2 nM under setting [4].

“GAUCGAAAUAACGCAUAGGAAAACUAUGCGCGAGGACCGGUACGGCCGCCACUCGUCCUCACAUGAGGAUCACCCAUGUACGAUC”: the “apparent Kd” value turned out to be 22.4 nM under setting [3] and 58.6 nM under setting [4].

As for “AAUACCGGAUCGGCCGCCACUGGUUGGCCCUGUGUACAUGAGGAUCACCCAUGUCCAUCCCAAACCAGGACCGGGAUCUUUGUGC”, the “apparent Kd” value runs as follows: under setting [1], 12 nM; under setting [2], 10.2 nM.

Turning to “ACAUGAGGAUCACCCAUGUGAAGCAGGGUACGAGGACCGGUACGGCCGCCACUCGAGGAUUAUGCCGAGUGAAUGGCAACGAUGU”, the “apparent Kd” value is, setting by setting: under setting [3], 14.4 nM; under setting [4], 15.4 nM.

“UCGUUUUAGUCGGCCGCCACUGUAUGCAUGUUUAACAUGAGGAUCACCCAUGUCCCGUACUAUUUCAGGACCGGGACGUAAUCGA”: the “apparent Kd” value under setting [1] was found to be 322 nM and the “apparent Kd” value under setting [2] is 156 nM.

Regarding “GGAUAGGACACGGCCGCCACUAGCUAGGAUACUAGCAACAUUUCCUCACAUGAGGAUCACCCAUGUAGGACCGGGUGUCCUAUCG”, the “apparent Kd” value under setting [3] was found to be 111 nM and the “apparent Kd” value under setting [4] came out at 135 nM.

For the sequence “AAAGAUCGGAAACGAUCGGCGGCUUGGGCGCGAGGACCGGUACGGCCGCCACUCGGGAAACAUGAGGAUCACCCAUGUUGCUUCU”, the “apparent Kd” value is, setting by setting: under setting [3], 10.9 nM; under setting [4], 12 nM.

Consider “GCAUCCUAGUCGGCCGCCACUGCAAUUGUAAUACUGCUACAUGAGGAUCACCCAUGUCCAUGUAGCAGGACCGGGACUAGGAUGC”, for which the “apparent Kd” value by setting is: under setting [1], 578 nM; under setting [2], 79.8 nM.
